The test system of series [1] is HepG2. Briefly: Cytotoxicity against human HepG2 cells assessed as reduction in cell viability at <=10 uM by MTT assay. Type of series: cell-based.
The target of series [2] is T1, Proprotein convertase subtilisin/kexin type 9 (Homo sapiens, UniProt Q8NBP7). Briefly: Modulation of PCSK9 in human HepG2 cells assessed as reduction in PCSK9 expression incubated for 24 hrs prior to compound washout followed by compound addition and measured after 24 hrs by ELISA. Type of series: cell-based. Put shortly:
(§1)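 HepG2 cells grown to 90% confluence and plated at 1X105 cells/well, then left to settle overnight. Medium replaced with dose medium containing compound or DMSO vehicle for 24 h, refreshed with the same medium, then incubated 24 h more. Medium collected after centrifugation. PCSK9 measured by sandwich ELISA with TMB read-out at 450 nm. Values normalized to vehicle, mean of n = 3.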

Series [3] concerns the target T1, Proprotein convertase subtilisin/kexin type 9. Kind of series: Modulation of PCSK9 in human HepG2 cells assessed as reduction in PCSK9 expression at 10 to 100 nM incubated for 24 hrs prior to compound washout followed by compound addition and measured after 24 hrs by ELISA. Type of series: cell-based. The following applies: filed as modulator, dose 10-100 nM, time 48.0 hrs. Summed up:
(§2)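 HepG2 cells grown to 90% confluence, plated at 1X105 cells/well and left overnight. Medium then replaced with compound- or vehicle (DMSO)-containing dose medium, refreshed at 24 h, collected after a further 24 h. Secreted PCSK9 measured by sandwich ELISA with TMB read-out at 450 nm. Values normalized to DMSO group, mean of n = 3 ± SD.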

Series [4] shares this target. Kind of series: Modulation of PCSK9 in human HepG2 cells assessed as reduction in PCSK9 expression at 10 nM incubated for 24 hrs prior to compound washout followed by compound addition and measured after 24 hrs by ELISA. Details: scale not given: the % may be the effect or the level left. The note with it: time 48.0 hrs. Type of series: cell-based. Summed up: as §1
(ELISA stands for enzyme-linked immunosorbent assay.)

The target is the same in series [5]. Briefly: Modulation of PCSK9 in human HepG2 cells assessed as reduction in PCSK9 expression at 100 nM incubated for 24 hrs prior to compound washout followed by compound addition and measured after 24 hrs by ELISA. Details: scale not given: the % may be the effect or the level left. The following applies: time 48.0 hrs. Type of series: cell-based. Summed up:
as §1

The nature of series [6]: AUC (0 to infinity) in BTBR mouse at 6 mg/kg, ip administered as single dose by LC-MS/MS analysis. Type of series: ADME, organism-based. Details: time infinity, route intraperitoneal, dose 6 mg/kg. The note with it: in vivo. Summed up: (§3)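 Mice given a single intraperitoneal dose of 6 mg/kg. Formulation: DMSO (10 %) and Tween 80 (10 %) in PBS (80 %). Plasma samples collected and analysed by LC-MS/MS. AUC is total exposure after the single dose, Cmax is maximum plasma concentration, and T1/2 is half-life.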

Series [7] is described as follows: Intrinsic clearance in mouse liver microsomes measured after 60 mins in presence of NADPH by LC-MS/MS analysis. Type of series: ADME, Microsome. The following applies: for microsomal intrinsic clearance: microsomes, 1 h. (In general: Microsomes from liver hold many membrane-bound enzymes, among them those of drug oxidation.)
Series [8] is described as follows: Half life in BTBR mouse at 6 mg/kg, ip administered as single dose by LC-MS/MS analysis. It is filed as ADME, organism-based. The note with it: in vivo. Summed up: as §3
Series [9] is described as follows: Intrinsic clearance in rat liver microsomes measured after 60 mins in presence of NADPH by LC-MS/MS analysis. Type of series: ADME, Microsome. The note with it: for Intrinsic clearance in rat liver microsomes: 1 h.
Series [10] is described as follows: Half life in mouse liver microsomes measured after 60 mins in presence of NADPH by LC-MS/MS analysis. It is filed as ADME, Microsome. The note with it: 1 h.
A short description of series [11]: Half life in rat liver microsomes measured after 60 mins in presence of NADPH by LC-MS/MS analysis. Type of series: ADME, Microsome. The note with it: 1 h.
For series [12], the target named is T1, Proprotein convertase subtilisin/kexin type 9. Kind of series: Modulation of PCSK9 in human HepG2 cells assessed as reduction in PCSK9 expression at 1 uM incubated for 24 hrs prior to compound washout followed by compound addition and measured after 24 hrs by ELISA. Details: scale not given: the % may be the effect or the level left. It is filed as cell-based. The following applies: filed as modulator, time 48.0 hrs. Put shortly:
as §1

Series [13] in a line: Cmax in BTBR mouse at 6 mg/kg, ip administered as single dose by LC-MS/MS analysis. Type of series: ADME, organism-based. Details: route intraperitoneal, dose 6 mg/kg. The note with it: in vivo. Summed up: as §3
A short description of series [14]: Half life in human liver microsomes measured after 60 mins in presence of NADPH by LC-MS/MS analysis. The following applies: 1 h. It is filed as ADME, Microsome.
Series [15] can be described thus: Intrinsic clearance in human liver microsomes measured after 60 mins in presence of NADPH by LC-MS/MS analysis. It is filed as ADME, Microsome. The following applies: 1 h.
The target in series [16] is T1, Proprotein convertase subtilisin/kexin type 9. Briefly: Modulation of PCSK9 in human HepG2 cells assessed as reduction in PCSK9 expression at 1 to 10 uM incubated for 24 hrs prior to compound washout followed by compound addition and measured after 24 hrs by ELISA. Type of series: cell-based. The following applies: filed as modulator, dose 1-10 µM, time 48.0 hrs. Put shortly:
as §2

The mark [17] stands for this setting: liver microsomes, read-out: CLH.

pEC50: −log10 of the molar value. Calls of active or inactive are those of the source. No cut-off for these calls is given here.

T1 sequence (Q8NBP7 31-152 limits assumed): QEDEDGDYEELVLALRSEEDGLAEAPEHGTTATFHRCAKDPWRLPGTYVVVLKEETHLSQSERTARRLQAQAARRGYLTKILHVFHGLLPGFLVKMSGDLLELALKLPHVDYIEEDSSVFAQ
T1 sequence (Q8NBP7 153-692 limits assumed): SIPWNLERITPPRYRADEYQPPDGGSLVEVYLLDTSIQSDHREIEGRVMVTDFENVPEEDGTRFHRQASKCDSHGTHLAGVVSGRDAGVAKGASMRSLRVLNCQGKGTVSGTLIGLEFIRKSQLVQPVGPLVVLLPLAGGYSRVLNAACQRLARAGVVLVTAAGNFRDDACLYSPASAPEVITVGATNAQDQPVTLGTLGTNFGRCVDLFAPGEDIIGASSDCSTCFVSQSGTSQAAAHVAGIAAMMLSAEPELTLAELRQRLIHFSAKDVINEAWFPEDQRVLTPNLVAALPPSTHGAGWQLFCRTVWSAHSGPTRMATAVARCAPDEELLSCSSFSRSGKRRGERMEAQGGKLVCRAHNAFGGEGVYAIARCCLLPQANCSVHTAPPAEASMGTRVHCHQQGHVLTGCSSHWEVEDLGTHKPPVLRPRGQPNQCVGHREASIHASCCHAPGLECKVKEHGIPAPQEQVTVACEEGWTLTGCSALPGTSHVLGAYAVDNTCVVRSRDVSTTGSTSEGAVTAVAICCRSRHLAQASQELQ

Consider `CCCCn1cc(C(=O)c2nc3ccc(F)cc3n2C)c2cccc(F)c21`, for which the Activity entry in [1] is reported as “Non-Toxic”. For the same compound, in series [2], the negative-log EC50 (pEC50) is 9.55.
Regarding `OCCn1c(Cc2c[nH]c3c(F)cccc23)nc2ccc(F)cc21`, the Activity entry in series [1] is recorded as “Non-Toxic”.
Consider `Cn1c(C(=O)c2c[nH]c3c(F)cccc23)nc2cccc(F)c21`, for which, in series [1], the Activity result is reported as “Non-Toxic”. In addition, in series [3], the result was Active.
On to `Fc1ccc2nc(Cc3c[nH]c4c(F)cccc34)n(Cc3ccccc3)c2c1`, for which the Activity result in [1] is recorded as “Non-Toxic”.
`Cn1c(C(=O)c2c[nH]c3c(F)cccc23)nc2cc(F)ccc21`: the Activity is 34.4% in [4], “Non-Toxic” in [1] and 11.9% in series [5].
Take `CC(C)(C)Cn1c(Cc2c[nH]c3c(F)cccc23)nc2ccc(F)cc21`: in series [1], the Activity result is “Non-Toxic”.
On to `Cn1c(C(=O)c2c[nH]c3c(F)cccc23)nc2c(F)cccc21`, for which, in series [1], the Activity entry is “Non-Toxic”. The result in series [3] was Active.
As for `O=C(c1cc2cc(F)ccc2[nH]1)c1c[nH]c2c(F)cccc12`, the AUC(0-inf) in series [6] is 610 ng·h/mL. Also, in [7], the microsomal intrinsic clearance stood at 34.6 µL/min/mg. Further, in [8], the half-life is 78.6 min. In addition, the “Intrinsic clearance in rat liver microsomes” value in series [9] turned out to be 18.1 µL/min/mg. The t1/2 in series [10] is 40.1 min; in series [11], 76.9 min. In addition, the result in series [12] was Active. Also, the Activity result in series [1] was “Non-Toxic”. In addition, the concentration in [13] peaked (Cmax) at 323 ng/mL.
As for `Cn1c(C(=O)c2cn(S(=O)(=O)CCN3CCOCC3)c3c(F)cccc23)nc2ccc(F)cc21`, in series [1], the Activity result is listed as “Non-Toxic”. For the same compound, the pEC50 in series [2] is 9.16.
As for `Cn1c(C(=O)c2cn(CCN3CCOCC3)c3c(F)cccc23)nc2ccc(F)cc21`, in series [1], the Activity result is on record as “Non-Toxic”. Also, the pEC50 in series [2] was 7.96.
For `Fc1ccc2nc(Cc3c[nH]c4c(F)cccc34)n(CCc3ccccc3)c2c1`, the Activity result in series [1] is “Non-Toxic”.
Turning to `[2H]C([2H])(c1nc2cc(F)ccc2[nH]1)c1c[nH]c2c(F)cccc12`, in series [7], the microsomal intrinsic clearance came out at 85.2 µL/min/mg. Besides, the “Intrinsic clearance in rat liver microsomes” value in series [9] worked out at 59.1 µL/min/mg. Moreover, the t1/2 in [10] is 16.3 min; in series [11] it was 23.5 min. In addition, the Activity result in [1] is “Non-Toxic”.
For `Cn1c(C(=O)c2cn(S(=O)(=O)CCN3CCNCC3)c3c(F)cccc23)nc2ccc(F)cc21`, the Activity result in [1] is on record as “Non-Toxic”. In series [2], the pEC50 is 6.79.
`Cn1cc(C(=O)c2nc3ccc(F)cc3n2C)c2cccc(F)c21`: the Activity result in series [1] is on record as “Non-Toxic”. The pEC50 in series [2] was 8.92.
As for `Fc1ccc2nc(Cc3c[nH]c4c(F)cccc34)n(Cc3cccnc3)c2c1`, in series [1], the Activity entry is given as “Non-Toxic”.
Take `O=C(c1nc2c(F)cccc2[nH]1)c1c[nH]c2c(F)cccc12`: in series [1], the Activity result is given as “Non-Toxic”.
As to `Cn1c(C(=O)c2c[nH]c3c(F)cccc23)nc2ccccc21`, the Activity entry in [1] was “Non-Toxic”. In addition, the outcome in series [3] was Active.
For `Cn1c(C(=O)c2c[nH]c3c(F)cccc23)nc2ccc(F)cc21`, the microsomal CLint in series [7] (setting [17]) was determined as 41.7 µL/min/mg; in [9] (setting [17]), 23 µL/min/mg. Also, the Activity in [4] is 35%; in series [1], “Non-Toxic”; in [5], 12.5%. Also, in series [2], the pEC50 is 9.82.
Turning to `Cn1c(C(=O)c2c[nH]c3cccc(F)c23)nc2ccc(F)cc21`, the Activity entry in series [1] is “Non-Toxic”.
`Cn1c(C(=O)c2c[nH]c3cc(F)ccc23)nc2ccc(F)cc21`: the Activity result in [1] was “Non-Toxic”.
Regarding `Cn1c(C(=O)c2c[nH]c3ccc(F)cc23)nc2ccc(F)cc21`, in series [1], the Activity result is recorded as “Non-Toxic”.
Turning to `Fc1ccc2nc(Cc3c[nH]c4c(F)cccc34)[nH]c2c1`, in [7], the microsomal intrinsic clearance was 194.9 µL/min/mg. In addition, the “Intrinsic clearance in rat liver microsomes” value in series [9] was 145.6 µL/min/mg. For the same compound, the t1/2 is recorded as 7.1 min in series [10], 17.5 min in series [14] and 9.5 min in [11]. Moreover, in [12], the result was Active. Besides, in series [1], the Activity entry is “Non-Toxic”. Moreover, the pEC50 in [2] was 6.46. The CLH in [15] turned out to be 79.4 µL/min/mg.
`CC(C)Cn1c(Cc2c[nH]c3c(F)cccc23)nc2ccc(F)cc21`: the Activity entry in series [1] was “Non-Toxic”.
As for `O=C(c1nc2ccc(F)cc2[nH]1)c1c[nH]c2ccccc12`, in [1], the Activity result is listed as “Non-Toxic”.
Still for that read-out and setting: next, `Fc1ccc2nc(Cc3c[nH]c4c(F)cccc34)n(Cc3ccncc3)c2c1`: “Non-Toxic”.
As to `Cn1c(Cc2c[nH]c3c(F)cccc23)nc2ccc(F)cc21`, the Activity entry in [1] is “Non-Toxic”. The result in [16] was Active.
In the case of `Fc1ccc2[nH]c(Cc3c[nH]c4c(F)cccc34)cc2c1`, the microsomal intrinsic clearance in series [7] was found to be 83.9 µL/min/mg. Besides, the “Intrinsic clearance in rat liver microsomes” value in [9] came to 60.7 µL/min/mg. Besides, the values for the t1/2 in series [10], in series [14] and in series [11] were 16.5 min, 63.9 min and 23.2 min, respectively. Moreover, the outcome in series [12] was Active. The CLH in series [15] is 23 µL/min/mg.
In the case of `O=C(c1nc2ccccc2[nH]1)c1c[nH]c2ccccc12`, in series [7], the microsomal intrinsic clearance came out at 54.6 µL/min/mg. Also, in [9], the “Intrinsic clearance in rat liver microsomes” value was found to be 33.1 µL/min/mg. Besides, the t1/2 was found to be 25.8 min in series [10] and 42.4 min in [11]. Further, in [1], the Activity result is on record as “Non-Toxic”.
With `O=C(c1nc2ccccc2[nH]1)c1c[nH]c2c(F)cccc12`, in series [1], the Activity entry was “Non-Toxic”.
`Cn1c(C(=O)c2c[nH]c3ccccc23)nc2ccc(F)cc21`: in [1], the Activity entry was “Non-Toxic”. For the same compound, the result in series [3] was Active.
Compound `O=C(c1nc2ccc(F)cc2[nH]1)c1c[nH]c2c(F)cccc12` came in with a total exposure AUC(0-inf) in [6] of 696 ng·h/mL. Further, the microsomal intrinsic clearance in series [7] turned out to be 46.5 µL/min/mg. This compound also gave a half-life in [8] of 98.4 min. In addition, in [9], the “Intrinsic clearance in rat liver microsomes” value was found to be 29.4 µL/min/mg. Besides, the t1/2 amounted to 30 min in series [10] and 47.8 min in series [11]. Besides, the figures for the Activity in series [12] and in [1] were 90% and “Non-Toxic”, respectively. In series [2], the negative logarithm of the EC50 (pEC50) is 8.61. This compound also gave a Cmax in series [13] of 294 ng/mL.
Regarding `Cn1c(C(=O)c2cn(CCCN3CCOCC3)c3c(F)cccc23)nc2ccc(F)cc21`, the Activity result in series [1] is on record as “Non-Toxic”. In addition, the pEC50 in series [2] was 7.40.
`Cn1c(C(=O)c2cn(CCCCN3CCOCC3)c3c(F)cccc23)nc2ccc(F)cc21`: the Activity result in series [1] is “Non-Toxic”. In addition, the pEC50 in [2] was 7.06.

The term pEC50 denotes the negative decadic logarithm of the EC50, by convention in mol/L. In general, AUC(0-inf) refers to total exposure, with the tail of the curve extrapolated. For orientation: half-life means how long it takes for the measured level to halve. Broadly, the Cmax is the maximum level reached in the sampled fluid or tissue.
